# Published values of several laboratories.
# Each line is one published result; the experiments were not run side by side.
# Organism: Mycobacterium tuberculosis
# Observed: microbial growth
Compound,technique,strain,time,MIC
CCc1cc(=O)c2c(OCC(O)CN3CCOCC3)c3ccoc3c(OC)c2o1 (stereo not drawn),resazurin,H37RV,21 days,256 µg/mL
CC[C@@H](CO)NCCN[C@@H](CC)CO,resazurin,H37RV,,2.45 µM
CCc1cc(=O)c2c(OCC(O)CN(CC)CC)c3ccoc3c(OC)c2o1 (stereo not drawn),resazurin,,21 days,64 µg/mL
C#CCNC(=O)c1c(-c2ccc(OC)cc2)oc2ccc(O)c(CN3CCCCC3)c12,,CDC1551,,0.8 µM
Cc1ccc(-c2cc(NCCc3ccc(C(F)(F)F)cc3)n3cnnc3n2)o1,,H37RV,,0.37 µM
CCc1cc(=O)c2c(OCC(O)CNC(C)C)c3ccoc3c(OC)c2o1 (stereo not drawn),resazurin,H37RV,21 days,64 µg/mL
c1ccc(-c2cc(NCCC34CC5CC(CC(C5)C3)C4)n3ncnc3n2)nc1,,H37RV,,12 µM
Cc1nc2[nH]c(=O)n(O)c(=O)c2s1,,,,20.4 µM
CO[C@H]1/C=C/O[C@@]2(C)Oc3c(C)c(O)c4c(O)c(c(/C=N/N5CCN(C)CC5)c(O)c4c3C2=O)NC(=O)/C(C)=C\C=C\[C@H](C)[C@H](O)[C@@H](C)[C@@H](O)[C@@H](C)[C@H](OC(C)=O)[C@@H]1C,,H37RA,,0.01 µM
CO[C@H]1/C=C/O[C@@]2(C)Oc3c(C)c(O)c4c(O)c(c(/C=N/N5CCN(C)CC5)c(O)c4c3C2=O)NC(=O)/C(C)=C\C=C\[C@H](C)[C@H](O)[C@@H](C)[C@@H](O)[C@@H](C)[C@H](OC(C)=O)[C@@H]1C,resazurin,H37RV,5 days,0.03 µg/mL
[H]/N=C(/N)N[C@H]1[C@H](O)[C@@H](O)[C@H](O[C@@H]2O[C@@H](C)[C@](O)(C=O)[C@H]2O[C@@H]2O[C@@H](CO)[C@H](O)[C@@H](O)[C@@H]2NC)[C@@H](N/C(N)=N\[H])[C@@H]1O,resazurin,H37RV,21 days,0.25 µg/mL
CC[C@@H](CO)NCCN[C@@H](CC)CO,resazurin,H37RV,7 days,1.56 µg/mL
FC(F)(F)Oc1ccc(CCNc2cc(-c3cccs3)nc3nncn23)cc1,,H37RV,,0.33 µM
NNC(=O)c1ccncc1,resazurin,H37RV,21 days,0.0625 µg/mL
FC(F)(F)c1ccc(CCNc2cc(-c3cccs3)nc3nncn23)cc1,,H37RV,,0.31 µM
CCCc1nc2[nH]c(=O)n(O)c(=O)c2s1,,,,47.4 µM
COc1c(N2C[C@@H]3CCCN[C@@H]3C2)c(F)cc2c(=O)c(C(=O)O)cn(C3CC3)c12,,H37RV,,0.13 µM
Cc1ccc(CCNc2cc(C3CCCO3)nc3nncn23)cc1 (stereo not drawn),,H37RV,,47 µM
CC[C@@H](CO)NCCN[C@@H](CC)CO,resazurin,,21 days,0.5 µg/mL
C#CC[N+]1(CC)CCc2c(sc(NC(=O)c3c(F)c(F)c(F)c(F)c3F)c2C(=O)OCC)C1 (stereo not drawn),,CDC1551,,5.8 µM
Cc1ccc(-c2cc(NCCc3ccc(OC(F)(F)F)cc3)n3cnnc3n2)o1,,H37RV,,0.46 µM
NNC(=O)c1ccncc1,,H37RV,,0.125 µg/mL
CCOc1cc(C=NNC(N)=S)ccc1OC(=O)CN1C(=O)CSC1=O,resazurin,H37RV,,0.63 µM
c1ccc(-c2cc(NCCC34CC5CC(CC(C5)C3)C4)n3cnnc3n2)nc1,,H37RV,,11 µM
